Experimental data pooled from the literature.
Target: Serine/threonine-protein kinase D2 (PRKD2, Homo sapiens, UniProt Q9BZL6)
Sequence (Q9BZL6 1-878, as in one of the studies): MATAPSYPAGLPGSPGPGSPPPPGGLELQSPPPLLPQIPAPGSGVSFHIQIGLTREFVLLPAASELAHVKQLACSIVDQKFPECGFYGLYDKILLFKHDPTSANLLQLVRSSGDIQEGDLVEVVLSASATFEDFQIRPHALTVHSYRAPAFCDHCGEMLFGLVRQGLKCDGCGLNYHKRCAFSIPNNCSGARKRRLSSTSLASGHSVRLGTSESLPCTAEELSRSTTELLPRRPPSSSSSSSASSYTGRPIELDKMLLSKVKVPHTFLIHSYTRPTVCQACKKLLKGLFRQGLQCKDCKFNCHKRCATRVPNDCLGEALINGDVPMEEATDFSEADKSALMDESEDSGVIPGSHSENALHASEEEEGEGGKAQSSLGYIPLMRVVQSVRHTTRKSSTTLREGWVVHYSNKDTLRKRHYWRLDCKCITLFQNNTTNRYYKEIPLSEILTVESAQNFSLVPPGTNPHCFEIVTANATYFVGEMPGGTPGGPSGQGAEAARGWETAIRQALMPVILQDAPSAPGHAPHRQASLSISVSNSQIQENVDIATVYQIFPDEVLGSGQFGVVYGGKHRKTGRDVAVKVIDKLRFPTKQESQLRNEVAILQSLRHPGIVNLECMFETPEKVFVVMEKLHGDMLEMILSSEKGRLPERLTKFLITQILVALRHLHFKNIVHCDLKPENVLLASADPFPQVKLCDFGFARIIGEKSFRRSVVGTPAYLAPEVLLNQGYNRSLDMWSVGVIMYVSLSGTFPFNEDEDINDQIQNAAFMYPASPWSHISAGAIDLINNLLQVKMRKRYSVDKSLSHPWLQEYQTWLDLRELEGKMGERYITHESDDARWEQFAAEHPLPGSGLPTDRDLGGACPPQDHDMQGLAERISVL

SMILES	test	conditions	remaining binding
N[C@@H]1CCN(c2nccc(-c3cnn4ncccc34)n2)C1	binding	1 µM	94%
Cn1cc(Cl)c2c(Oc3c(F)cc(Nc4cc(Cl)nc(N)n4)cc3F)ccnc21	cell-free assay, competition with immobilised ligand	0.1 µM	91%
Nc1ncc2c(n1)-c1c([nH]c3ccc(C#CC4CC4)cc13)CCCC2	binding, competition with immobilised ligand	1 µM	87%
CN(CCCC(F)(F)F)c1nccc(-c2cnn3ncccc23)n1	binding	1 µM	99%
CCCCN(CCCC)C(=O)CN1C[C@@H](c2cc(OC)c3c(c2)OCO3)[C@H](C(=O)O)[C@H]1CC(C)(C)CCC	cell-free assay, competition with immobilised ligand	1 µM	90.6%
C[C@@H](c1ccc(-n2cnc3c(N)ncnc32)cc1)N1CCc2nn(C)c(Cc3ccccc3)c2C1=O	binding, competition with immobilised ligand	0.1 µM	99%
O=C(NCCCN1CCOCC1)c1ccc(Nc2ncc(Cl)c(-c3ccc(Cl)s3)n2)cc1	binding, competition with immobilised ligand	1 µM	3.9%
O=C(Nc1cccnn1)N1CCC(=Cc2cccc(Oc3ccc(C(F)(F)F)cn3)c2)CC1	cell-free assay, competition with immobilised ligand	1 µM	94%
CCN1CCN(Cc2ccc(C(=O)Nc3ccc(C)c(Oc4ccc5c(c4)CC(=O)N5)c3)cc2C(F)(F)F)CC1	binding, competition with immobilised ligand	1 µM	95%
O=C(NCCCN1CCOCC1)c1ccc(Nc2nccc(-c3cc4ccccc4s3)n2)cc1	binding, competition with immobilised ligand	1 µM	36%
CN(c1nccc(-c2cnn3ncccc23)n1)C1CC1	binding	1 µM	99%
CNC(=O)[C@@H]1CC[C@@H](n2c(-c3ccc4cnccc4c3)nc3ccc(C(=O)NCc4cccc(C(N)=O)c4)cc32)C1	binding, competition with immobilised ligand	1 µM	90%
c1cnn2ncc(-c3ccnc(N4CCC45COC5)n3)c2c1	binding	1 µM	89%
O=C(NC[C@@H]1[C@H]2CN(C(=O)OCc3cc(C(F)(F)F)cc(C(F)(F)F)c3)C[C@@H]12)c1ccc2[nH]nnc2c1	cell-free assay, competition with immobilised ligand	1 µM	85%
O=C(c1ccc(Nc2ncc(Cl)c(-c3cc4ccccc4s3)n2)cc1)N1CCC(N2CCCC2)CC1	binding, competition with immobilised ligand	1 µM	21%
C[C@@H]1CCN(c2nccc(-c3cnn4ncccc34)n2)C1	binding	1 µM	83%
CNCc1ccccc1-c1csc([C@@H](C)Nc2nc(C)nc3cc(OC)c(OC)cc23)c1	cell-free assay, competition with immobilised ligand	1 µM	100%
COc1cnc(Nc2cccc(S(N)(=O)=O)c2)nc1N1CCN(c2ccccc2)CC1	binding, competition with immobilised ligand	1 µM	98%
O=C(NCCCC1CCCCC1)c1ccc(CNC(=O)c2cnn(-c3ccccc3)c2C(F)(F)F)cc1	cell-free assay, competition with immobilised ligand	0.1 µM	100%
CN(C)c1ncc(F)c(-c2cnn3ncccc23)n1	binding	1 µM	87%
Cc1nc(N2CC[C@@H](O)C2)ncc1-c1cc(C(F)(F)F)cc2[nH]ncc12	binding, competition with immobilised ligand	1 µM	79%
O=C(NCC1CCOCC1)c1n[nH]cc1NC(=O)c1c(F)cccc1F	binding, competition with immobilised ligand	1 µM	100%
